Measured values from paper PMC3542617 (Cell Death & Disease, 2012).
“Also recorded” adds a separate entry of the source.

Key:
[1] = Body weight of mice in growth delay experiments; assay type: in vivo
MiaPaCa-2 xenografts = experiment: Tumor growth delay, MiaPaCa-2 xenografts; assay type: in vivo, mice; details: experiment III
In short: (§1)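 Female Balb/c nude mice were inoculated s.c. with 10^6 cells in serum-free medium plus Matrigel and randomized at ~80 mm3 (day 0). […] Tumor volume was tracked to 600 mm3 (TV600); n=4–5.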

DNA-PK [2] = target: T1, DNA-PK (Homo sapiens, UniProt P78527); experiment: Biochemical inhibition of ATR and related kinases
[3] = test system: PSN-1 and MiaPaCa-2 cells; experiment: Cell-cycle assay; assay type: cell-based
mTOR = mTOR (Homo sapiens, UniProt P42345); experiment: Biochemical inhibition of ATR and related kinases
PSN-1 xenografts = experiment: Tumor growth delay, PSN-1 xenografts; assay type: in vivo, mice
In short: as §1

ATM [4] = target: T2, ATM (Homo sapiens, UniProt Q13315); experiment: Cellular inhibition of ATR and related kinases; assay type: cell-based
T2 sequence (Q13315 whole entry, species assumed): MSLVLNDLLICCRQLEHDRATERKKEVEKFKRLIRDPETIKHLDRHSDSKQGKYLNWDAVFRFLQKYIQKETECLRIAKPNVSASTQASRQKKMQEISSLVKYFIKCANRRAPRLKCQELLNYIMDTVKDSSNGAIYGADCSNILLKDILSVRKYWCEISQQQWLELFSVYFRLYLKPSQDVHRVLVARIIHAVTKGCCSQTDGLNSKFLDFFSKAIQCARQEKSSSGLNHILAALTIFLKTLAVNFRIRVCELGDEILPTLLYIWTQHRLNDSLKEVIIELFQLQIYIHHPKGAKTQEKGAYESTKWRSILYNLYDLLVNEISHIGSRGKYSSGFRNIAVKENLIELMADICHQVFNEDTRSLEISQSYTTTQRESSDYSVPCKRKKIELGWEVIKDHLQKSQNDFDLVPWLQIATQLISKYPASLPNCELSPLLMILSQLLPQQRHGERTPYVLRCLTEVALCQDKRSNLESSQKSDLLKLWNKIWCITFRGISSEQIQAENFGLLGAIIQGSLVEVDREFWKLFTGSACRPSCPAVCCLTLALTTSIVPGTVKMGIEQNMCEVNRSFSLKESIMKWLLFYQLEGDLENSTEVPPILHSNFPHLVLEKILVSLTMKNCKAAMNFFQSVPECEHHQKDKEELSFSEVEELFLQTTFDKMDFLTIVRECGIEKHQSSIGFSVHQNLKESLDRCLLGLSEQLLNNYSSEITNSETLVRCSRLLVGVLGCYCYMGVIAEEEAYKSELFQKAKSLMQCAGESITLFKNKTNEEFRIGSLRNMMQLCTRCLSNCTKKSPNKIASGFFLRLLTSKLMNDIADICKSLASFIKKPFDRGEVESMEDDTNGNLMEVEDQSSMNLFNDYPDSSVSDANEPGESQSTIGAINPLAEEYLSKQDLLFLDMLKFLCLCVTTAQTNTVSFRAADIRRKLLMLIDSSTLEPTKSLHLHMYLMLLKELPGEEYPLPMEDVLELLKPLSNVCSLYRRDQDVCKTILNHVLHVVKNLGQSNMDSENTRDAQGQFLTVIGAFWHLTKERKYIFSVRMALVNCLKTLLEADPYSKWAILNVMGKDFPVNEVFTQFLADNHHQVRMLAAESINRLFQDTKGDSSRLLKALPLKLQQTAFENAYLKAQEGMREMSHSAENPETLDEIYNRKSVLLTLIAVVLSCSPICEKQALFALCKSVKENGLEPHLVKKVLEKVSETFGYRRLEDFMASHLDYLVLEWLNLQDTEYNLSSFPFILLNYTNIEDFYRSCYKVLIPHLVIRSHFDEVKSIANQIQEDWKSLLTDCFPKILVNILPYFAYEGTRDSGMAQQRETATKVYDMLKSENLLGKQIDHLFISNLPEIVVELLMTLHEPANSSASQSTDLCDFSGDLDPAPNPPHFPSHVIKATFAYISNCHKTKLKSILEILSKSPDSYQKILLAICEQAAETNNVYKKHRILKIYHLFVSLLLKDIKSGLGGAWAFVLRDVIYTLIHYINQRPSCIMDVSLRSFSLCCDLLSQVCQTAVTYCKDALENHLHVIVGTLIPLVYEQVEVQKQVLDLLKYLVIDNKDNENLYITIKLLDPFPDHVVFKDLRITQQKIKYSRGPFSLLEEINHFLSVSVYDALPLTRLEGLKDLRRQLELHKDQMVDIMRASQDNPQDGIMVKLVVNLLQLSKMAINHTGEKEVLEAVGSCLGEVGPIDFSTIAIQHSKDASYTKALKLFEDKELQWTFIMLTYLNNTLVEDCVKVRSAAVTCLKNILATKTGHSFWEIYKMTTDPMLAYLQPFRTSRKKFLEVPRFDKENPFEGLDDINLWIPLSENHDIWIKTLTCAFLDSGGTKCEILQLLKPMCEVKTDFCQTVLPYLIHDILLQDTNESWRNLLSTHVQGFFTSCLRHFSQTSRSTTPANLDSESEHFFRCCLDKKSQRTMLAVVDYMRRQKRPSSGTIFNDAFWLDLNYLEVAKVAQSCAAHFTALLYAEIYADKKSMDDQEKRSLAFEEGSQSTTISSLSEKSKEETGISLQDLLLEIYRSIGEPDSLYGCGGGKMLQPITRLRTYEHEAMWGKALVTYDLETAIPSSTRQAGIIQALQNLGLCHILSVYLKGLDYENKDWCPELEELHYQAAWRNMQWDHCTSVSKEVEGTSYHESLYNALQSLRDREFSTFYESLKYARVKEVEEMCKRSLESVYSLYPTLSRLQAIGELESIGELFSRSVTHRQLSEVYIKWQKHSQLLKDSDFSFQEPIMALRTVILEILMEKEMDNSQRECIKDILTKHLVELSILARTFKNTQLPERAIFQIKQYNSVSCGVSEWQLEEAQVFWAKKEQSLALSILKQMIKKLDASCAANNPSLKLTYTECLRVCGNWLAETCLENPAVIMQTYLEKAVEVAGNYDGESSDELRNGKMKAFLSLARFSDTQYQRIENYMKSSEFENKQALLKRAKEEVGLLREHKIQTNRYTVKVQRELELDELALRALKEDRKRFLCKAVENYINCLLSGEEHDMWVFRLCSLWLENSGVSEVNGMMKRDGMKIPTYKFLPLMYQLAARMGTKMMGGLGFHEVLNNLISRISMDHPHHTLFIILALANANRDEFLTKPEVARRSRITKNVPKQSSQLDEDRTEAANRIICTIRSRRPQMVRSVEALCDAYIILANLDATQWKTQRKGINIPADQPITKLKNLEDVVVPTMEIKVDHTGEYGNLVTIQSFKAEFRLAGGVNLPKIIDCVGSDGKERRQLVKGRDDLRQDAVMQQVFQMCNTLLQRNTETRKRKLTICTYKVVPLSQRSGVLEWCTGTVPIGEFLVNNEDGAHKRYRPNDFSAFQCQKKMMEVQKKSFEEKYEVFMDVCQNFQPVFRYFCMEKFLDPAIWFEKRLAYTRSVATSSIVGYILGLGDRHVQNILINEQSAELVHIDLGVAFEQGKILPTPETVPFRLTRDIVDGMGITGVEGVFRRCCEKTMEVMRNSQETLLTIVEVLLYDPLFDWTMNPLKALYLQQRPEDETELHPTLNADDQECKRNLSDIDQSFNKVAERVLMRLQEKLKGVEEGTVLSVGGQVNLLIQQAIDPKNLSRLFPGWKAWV

[5] = test system: PDAC cells (PSN-1, MiaPaCa-2, PancM); experiment: Clonogenic survival assay, pancreatic cancer cells; assay type: cell-based
PSN-1 cells = experiment: Apoptosis in vitro assay; assay type: cell-based; details: for apoptosis, single agent: VE-822 80 nM or gemcitabine 10 nM, 48 h after XRT time point
In short: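 For PSN-1 cells, gemcitabine (10 nM) was given 24 h pre-XRT, then replaced with fresh medium. […] Cells were analysed at 48 h post-XRT by Annexin V-FITC/PI flow cytometry to separate early apoptotic from necrotic cells.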

[6] = test system: fibroblasts (HFL-1, MRC5); experiment: Clonogenic survival assay, normal fibroblasts; assay type: cell-based, human; details: VE-822 80 nM
DNA-PK [7] = target: T1, DNA-PK; experiment: Cellular inhibition of ATR and related kinases; assay type: cell-based
PI3Kγ = PI3Kγ (Homo sapiens, UniProt P48736); experiment: Biochemical inhibition of ATR and related kinases
Chain of PI3Kγ (P48736 whole entry, species assumed): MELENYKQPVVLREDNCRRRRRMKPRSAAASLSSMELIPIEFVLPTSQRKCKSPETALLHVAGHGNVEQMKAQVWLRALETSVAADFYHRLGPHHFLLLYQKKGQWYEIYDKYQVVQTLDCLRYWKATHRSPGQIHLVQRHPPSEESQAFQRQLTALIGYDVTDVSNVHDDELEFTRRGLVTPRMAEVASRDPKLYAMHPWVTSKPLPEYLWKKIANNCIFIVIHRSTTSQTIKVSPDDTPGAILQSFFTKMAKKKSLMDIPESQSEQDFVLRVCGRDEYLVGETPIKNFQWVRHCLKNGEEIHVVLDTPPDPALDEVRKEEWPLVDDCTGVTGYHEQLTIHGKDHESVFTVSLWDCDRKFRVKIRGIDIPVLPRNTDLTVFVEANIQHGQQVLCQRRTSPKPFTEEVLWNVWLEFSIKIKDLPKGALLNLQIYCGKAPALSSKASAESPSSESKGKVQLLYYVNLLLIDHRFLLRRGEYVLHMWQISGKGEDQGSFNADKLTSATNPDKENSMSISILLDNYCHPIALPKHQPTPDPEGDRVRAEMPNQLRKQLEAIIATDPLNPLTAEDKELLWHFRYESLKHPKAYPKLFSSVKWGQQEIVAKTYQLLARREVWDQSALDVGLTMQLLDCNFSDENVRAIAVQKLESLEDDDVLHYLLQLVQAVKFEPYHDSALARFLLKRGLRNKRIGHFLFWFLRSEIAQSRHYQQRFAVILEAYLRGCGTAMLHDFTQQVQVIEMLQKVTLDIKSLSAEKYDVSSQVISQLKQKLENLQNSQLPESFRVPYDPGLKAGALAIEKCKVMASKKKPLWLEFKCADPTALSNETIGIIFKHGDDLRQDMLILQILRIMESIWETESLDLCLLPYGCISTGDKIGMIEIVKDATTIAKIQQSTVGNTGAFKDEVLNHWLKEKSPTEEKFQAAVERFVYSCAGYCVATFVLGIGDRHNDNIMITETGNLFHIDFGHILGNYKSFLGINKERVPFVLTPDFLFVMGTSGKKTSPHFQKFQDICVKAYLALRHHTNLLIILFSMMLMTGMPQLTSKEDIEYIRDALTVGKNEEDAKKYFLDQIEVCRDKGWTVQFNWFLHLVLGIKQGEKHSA

[8] = test system: phospho-Ser345-Chk1 in HFL-1 normal fibroblasts; experiment: Phospho-Chk1; assay type: cell-based, human; details: VE-822 80 nM
In short: (§2)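 Lysates were taken 2 h post-XRT or 4 h post-gemcitabine, after cold PBS rinse, in reducing Triton lysis buffer. Phospho-Chk1 antibody was used at 1:1000; β-actin was the loading control.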

[9] = test system: small intestine (jejunum); experiment: Intestinal damage after abdominal XRT; assay type: in vivo, mice
phospho-Ser345-Chk1 = experiment: Immunoblot for Chk1 phosphorylation; assay type: cell-based; details: VE-822 80 nM; gemcitabine 100 nM, XRT 6 Gy; PDAC cells
In short: as §2

[10] = test system: phospho-Ser-345-Chk1 in PSN-1 xenografts; experiment: Chk1 phosphorylation; assay type: in vivo, mice; details: VE-822 60 mg/kg d0, 1; gemcitabine 100 mg/kg d0; XRT 6 Gy d1; 2 h post-XRT
[11] = test system: PSN-1 and MiaPaCa-2 cells; experiment: Analysis of γH2AX, 53BP1 and Rad51 foci; assay type: cell-based
[12] = test system: human dermal microvascular endothelial cells (HDMECs); experiment: Capillary tube formation; assay type: cell-based; details: VE-822 80 nM; XRT 6 Gy or gemcitabine 50 nM
ATM [13] = target: T2, ATM; experiment: Biochemical inhibition of ATR and related kinases
[14] = test system: tumor xenograft vessel density; experiment: Tumor vessel density; assay type: in vivo, mice
In short: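 Frozen xenograft tumors were cut into 10-μm sections, treated with 0.3% H2O2 for 20 min, then blocked in TNB for 30 min. Sections were stained 1 h with rat anti-mouse CD31 (1:50), then anti-rat […]. Vessels per field were counted in five random viable 10× fields per tumor, n=4–5 tumors per group.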

[15] = test system: γH2AX in PSN-1 tumor xenografts; experiment: SPECT imaging of γH2AX in pancreatic tumor xenografts; assay type: in vivo, mice
In short: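 111In-DTPA–anti-γH2AX-Tat was injected 2 h before radiation, and SPECT/CT was run at 24 h post-XRT. Tumor uptake came from volume-of-interest analysis as %ID/g; organs were then removed, weighed and counted.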

[16] = test system: ATM, Chk2 or DNA-PK phosphorylation; experiment: Immunoblot for ATM/Chk2 and DNA-PK phosphorylation; assay type: cell-based; details: VE-822 80 nmol/L; XRT 6 Gy

With `CNCc1ccc(-c2cc(-c3nc(-c4ccc(S(=O)(=O)C(C)C)cc4)cnc3N)on2)cc1` [VE-822] the body weight ([1]; growth delay experiment I) was “No body weight loss”, the body weight ([1]; growth delay experiment II) was “no effects on body weight” and the body weight ([1]; growth delay experiment III) was “no weight loss”. For the same molecule, the body weight ([1]; growth delay experiment IV) was “No weight loss”, the body weight ([1]; growth delay experiment V) was “no weight loss” and the “tumor growth, VE-822 alone vs control” value (MiaPaCa-2 xenografts; 60 mg/kg days 0–5) was “no statistical change in tumor growth”. The “tumors that regrew, VE-822 + XRT” value (MiaPaCa-2 xenografts; 60 mg/kg days 0–5, 6 Gy day 1, n=4) was 2/4, the “TV600 of regrowing tumors, VE-822 + XRT vs XRT” value (MiaPaCa-2 xenografts; two regrowing tumors, P<0.001) was “significantly longer than the TV600 for the XRT1 group” and the Ki (DNA-PK [2]) was over 4000 nM. The “XRT-enriched G2/M-phase-fraction” value ([3]; VE-822 80 nM + XRT 6 Gy) was “abrogated by co-treatment with VE-822”, the “cell-cycle distribution, VE-822 alone” value ([3]; VE-822 80 nM, 12 h and 24 h) was “increased the G1-phase-fraction” and the “gemcitabine-induced S-phase arrest” value ([3]; gemcitabine 10 nM then VE-822 80 nM) was “not affected by VE-822”. The Ki (mTOR) was over 1000 nM, the “tumor growth, VE-822 alone” value (PSN-1 xenografts; experiment I, 60 mg/kg days 0–5) was “no effect on tumor growth” and the “TV600 (time to 600 mm^3), XRT plus VE-822 vs XRT alone” value (PSN-1 xenografts; experiment I, 60 mg/kg for 6 or 4 days, 6 Gy day 1, P<0.001) was “more than doubled the TV600 of XRT alone”. For the same molecule, the “tumor regrowth, VE-822 + fractionated XRT vs fractionated XRT” value (PSN-1 xenografts; experiment II, 60 mg/kg days 0–5, 5 x 2 Gy days 1–5, P<0.001) was “significantly delayed regrowth compared with XRT1–5”, the “radiosensitisation (TV400) with intermittent dosing” value (PSN-1 xenografts; experiment IV, 15, 30 and 60 mg/kg, days 0, 2 and 4, 6 Gy) was “dose-dependent radiosensitisation response” and the “tumor growth delay, gemcitabine + XRT + VE-822 vs gemcitabine + XRT” value (PSN-1 xenografts; experiment V, P<0.001) was “substantially prolonged the tumor growth delay compared with the Gem0XRT1 group”. The “tumor growth delay, VE-822 + XRT vs XRT” value (PSN-1 xenografts; experiment V, VE-822 60 mg/kg d1, 3, 5, XRT d1, P<0.05) was “significantly longer compared with the XRT1 group”, the “TV400, gemcitabine + VE-822 vs gemcitabine alone” value (PSN-1 xenografts; experiment V, gemcitabine 100 mg/kg d0, VE-822 60 mg/kg d1, 3, 5, P>0.05) was “did not significantly increase TV400 compared with gemcitabine alone” and the IC50 (ATM [4]) was 2600 nM. The “clonogenic survival of irradiated PDAC” value ([5]; VE-822 80 nM, 1 h before until 18 h post-XRT) was “decreased survival of irradiated PDAC”, the “reduction of survival after chemoradiotherapy (triple combination)” value ([5]; gemcitabine 10 or 5 nM 24 h, VE-822 80 nM, XRT 4 Gy) was “dramatically more after chemoradiotherapy” and the “reduction of survival on adding VE-822 to gemcitabine” value ([5]; gemcitabine 24 h, then VE-822 80 nM 18 h) was 2–3 fold. The “apoptosis, single agent” value (PSN-1 cells) was “little effect”, the “apoptosis, combinations of VE-822, XRT and/or gemcitabine” value (PSN-1 cells; VE-822 80 nM, XRT 6 Gy, gemcitabine 10 nM, strongest in triple combination) was “enhanced early and late apoptosis” and the “clonogenic survival of normal fibroblasts after XRT or gemcitabine” value [6] was “did not alter clonogenic survival of fibroblasts”. The IC50 (DNA-PK [7]) was 18100 nM, the Ki (PI3Kγ) was 220 nM and the “phospho-Ser345-Chk1 after gemcitabine, XRT or chemoradiotherapy” value [8] was “reduced phospho-Ser345-Chk1”. For the same molecule, the “villus tip loss and villi length, VE-822 + XRT vs XRT alone” value ([9]; 60 mg/kg days 0, 2, 4, 6 Gy day 0, day 5) was “did not increase villus tip loss or villi shortening”, the “body weight loss, combination vs XRT-only” value ([9]; abdominal XRT 6 Gy) was “equivalent body weight loss” and the “phospho-Ser345-Chk1 after gemcitabine, XRT or both” value (phospho-Ser345-Chk1) was “reduced phospho-Ser345-Chk1”. For the same molecule, the “phospho-Ser-345-Chk1 in xenografts after DNA-damaging agents” value [10] was “inhibited phospho-Ser-345-Chk1 in xenografts”, the “residual γH2AX and 53BP1 foci” value ([11]; VE-822 80 nM 1 h before XRT 6 Gy, 24 h post-XRT, vs XRT) was “increased XRT-induced residual γH2AX and 53BP1 foci” and the Rad51 foci ([11]; VE-822 80 nM pre-treatment, XRT 6 Gy, 6 h post-XRT) was “decreased Rad51 foci after XRT”. For the same molecule, the “γH2AX, 53BP1 or Rad51 foci, VE-822 alone” value ([11]; VE-822 alone (data not shown)) was “no effect on γH2AX, 53BP1 or Rad51 foci”, the “tube formation after XRT or gemcitabine” value [12] was “did not modify tube formation” and the Ki (ATM [13]) was 34 nM. For the same molecule, the “vessel density, addition of VE-822 and/or XRT to gemcitabine” value ([14]; growth delay experiment V) was “did not alter vessel density significantly”, the “vessel density, VE-822 alone or with XRT” value ([14]; growth delay experiments I-III) was “did not alter vessel density” and the “tumor uptake of 111In-DTPA–anti-γH2AX-Tat, VE-822 alone” value ([15]; 60 mg/Kg days 0 and 1) was “no elevation in uptake”. For the same molecule, the “tumor uptake of 111In-DTPA–anti-γH2AX-Tat, VE-822 plus XRT, higher compared with XRT” value ([15]; 60 mg/Kg days 0 and 1, 6 Gy day 1, 24 h post-XRT, P<0.05) was 44% and the “ATM, Chk2 or DNA-PK phosphorylation in response to radiation” value [16] was “did not inhibit ATM, Chk2 or DNA-PK phosphorylation”.
In the case of `Nc1ccn([C@@H]2O[C@H](CO)[C@@H](O)C2(F)F)c(=O)n1` [gemcitabine, reference compound], the “tumor growth, gemcitabine alone” value (PSN-1 xenografts; 100 mg/kg i.p. day 0) is reported as “did not alter tumor growth significantly; also recorded: does not itself lead to tumor growth delay”, the “tumor growth delay, gemcitabine + XRT vs gemcitabine” value (PSN-1 xenografts; experiment V, P<0.05) is reported as “increased tumor growth delay compared with Gem0” and the “apoptosis, single agent” value (PSN-1 cells) is reported as “increased apoptosis slightly”. For the same molecule, the “vessel density after gemcitabine” value ([14]; growth delay experiment V) was “significantly reduced vessel density”.
